Measurements as given in ChEMBL document CHEMBL1144994, “Metal coordination-based inhibitors of adenylyl cyclase: novel potent P-site antagonists” (J Med Chem, 2003).

Biological target: Adenylate cyclase type 5 (Homo sapiens, UniProt O95622)
Experiment: Inhibitory activity against recombinant human adenylate cyclase 5 expressed in HEK293 cells.
Assay type: cell-based
In short: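 Membranes from HEK293 cells expressing human type V AC (1.4 µg/mL protein), stimulated with 25 nM activated recombinant GsR. Buffer: 60 mM HEPES pH 8.0, 0.6 mM EDTA, 0.01% BSA, 1 mM ATP, 2 mM IBMX, 2 mM MgCl₂. Reaction 30 min at 30 °C. cAMP product quantified by flash plate. Inhibition calculated against compound-free controls.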

Chain of Adenylate cyclase type 5 (O95622 whole entry): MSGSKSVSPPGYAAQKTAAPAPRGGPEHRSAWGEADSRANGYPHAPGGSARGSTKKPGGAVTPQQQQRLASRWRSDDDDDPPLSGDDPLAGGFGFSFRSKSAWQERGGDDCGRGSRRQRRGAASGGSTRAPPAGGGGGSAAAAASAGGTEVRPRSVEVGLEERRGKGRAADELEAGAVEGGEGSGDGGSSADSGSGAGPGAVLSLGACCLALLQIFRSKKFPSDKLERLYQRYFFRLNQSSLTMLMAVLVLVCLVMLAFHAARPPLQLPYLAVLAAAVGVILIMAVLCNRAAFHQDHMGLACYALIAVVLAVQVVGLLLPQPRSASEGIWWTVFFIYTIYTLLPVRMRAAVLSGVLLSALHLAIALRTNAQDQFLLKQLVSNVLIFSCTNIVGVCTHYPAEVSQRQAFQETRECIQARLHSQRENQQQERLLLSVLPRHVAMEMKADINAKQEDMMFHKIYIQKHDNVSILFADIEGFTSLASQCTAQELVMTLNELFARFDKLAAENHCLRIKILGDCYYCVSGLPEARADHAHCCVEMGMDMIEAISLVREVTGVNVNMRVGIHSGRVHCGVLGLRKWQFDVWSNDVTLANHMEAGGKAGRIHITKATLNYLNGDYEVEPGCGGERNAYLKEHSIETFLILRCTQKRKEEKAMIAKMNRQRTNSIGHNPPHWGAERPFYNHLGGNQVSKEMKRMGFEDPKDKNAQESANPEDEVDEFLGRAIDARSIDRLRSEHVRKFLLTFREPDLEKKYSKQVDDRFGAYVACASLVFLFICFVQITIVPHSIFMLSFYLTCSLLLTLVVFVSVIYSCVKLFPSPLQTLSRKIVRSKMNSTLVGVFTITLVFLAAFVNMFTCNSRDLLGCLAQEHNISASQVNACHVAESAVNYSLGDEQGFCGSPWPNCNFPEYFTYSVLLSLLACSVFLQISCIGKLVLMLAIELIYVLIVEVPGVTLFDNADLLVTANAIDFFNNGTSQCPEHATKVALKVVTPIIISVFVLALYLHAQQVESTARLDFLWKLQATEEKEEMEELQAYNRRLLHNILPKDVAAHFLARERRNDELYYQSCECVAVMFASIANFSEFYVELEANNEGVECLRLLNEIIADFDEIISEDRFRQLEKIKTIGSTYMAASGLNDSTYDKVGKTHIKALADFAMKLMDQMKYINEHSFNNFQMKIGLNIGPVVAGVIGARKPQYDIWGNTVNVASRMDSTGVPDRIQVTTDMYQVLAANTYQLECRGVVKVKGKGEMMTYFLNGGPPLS

| SMILES | IC50 |
| --- | --- |
| Nc1ncnc2c1ncn2[C@H]1CC[C@@H](C(=O)NO)C1 | 4.6 µM |
| Nc1ncnc2c1ncn2[C@H]1CC[C@H](CC(=O)O)C1 | > 100 µM |
| Nc1ncnc2c1ncn2[C@H]1CC[C@@H](CC(=O)O)C1 | > 200 µM |
| Nc1ncnc2c1ncn2[C@@H]1C=C[C@H](CC(=O)O)C1 | 73.2 µM |
| Nc1ncnc2c1ncn2[C@H]1C=C[C@@H](CC(=O)NO)C1 | 16.3 µM |
| Nc1ncnc2c1ncn2[C@@H]1C=C[C@@H](CC(=O)NO)C1 | 4.3 µM |
| Nc1ncnc2c1ncn2[C@H]1CC[C@H](OCC(=O)NO)C1 | 10.8 µM |
| Nc1ncnc2c1ncn2[C@@H]1C=C[C@@H](CC(=O)O)C1 | > 200 µM |
| Nc1ncnc2c1ncn2[C@H]1C=C[C@H](OCC(=O)NO)C1 | 13.6 µM |
| Nc1ncnc2c1ncn2[C@@H]1C=C[C@@H](C(=O)NO)C1 | 100 µM |
| Nc1ncnc2c1ncn2[C@H]1CC[C@@H](CC(=O)NO)C1 | 25.1 µM |
| Nc1ncnc2c1ncn2[C@@H]1CC[C@H](CC(=O)NO)C1 | 55 µM |
| Nc1ncnc2c1ncn2[C@H]1CC[C@H](CC(=O)NO)C1 | 9.4 µM |
| Nc1ncnc2c1ncn2[C@@H]1CC[C@@H](CC(=O)O)C1 | 28.8 µM |
| Nc1ncnc2c1ncn2[C@H]1C=C[C@@H](CC(=O)O)C1 | > 200 µM |
| Nc1ncnc2c1ncn2[C@@H]1CC[C@H](C(=O)NO)C1 | > 70 µM |
| Nc1ncnc2c1ncn2[C@H]1C=C[C@@H](C(=O)NO)C1 | 188 µM |
| Nc1ncnc2c1ncn2[C@@H]1CC[C@H](CC(=O)O)C1 | > 200 µM |
| Nc1ncnc2c1ncn2[C@@H]1CC[C@@H](CC(=O)NO)C1 | 0.6 µM |
| Nc1ncnc2c1ncn2[C@H]1C=C[C@H](CC(=O)NO)C1 | 0.4 µM |
| Nc1ncnc2c1ncn2[C@H]1C=C[C@H](C(=O)NO)C1 | 4.9 µM |
| Nc1ncnc2c1ncn2[C@@H]1C=C[C@H](C(=O)NO)C1 | > 200 µM |
| Nc1ncnc2c1ncn2[C@H]1C=C[C@H](CC(=O)O)C1 | 8.2 µM |
| Nc1ncnc2c1ncn2[C@@H]1C=C[C@H](CC(=O)NO)C1 | 2.6 µM |
| Nc1ncnc2c1ncn2[C@@H]1CC[C@@H](C(=O)NO)C1 (single isomer, unassigned) | 78 µM |
| Nc1ncnc2c1ncn2[C@H]1CC[C@H](C(=O)NO)C1 (single isomer, unassigned) | 0.2 µM |
